# Source: ChEMBL document CHEMBL3352117, “Piperazine and piperidine carboxamides and carbamates as inhibitors of fatty acid amide hydrolase (FAAH) and monoacylglycerol lipase (MAGL)” (Bioorg Med Chem, 2014)
# Assays:
# Monoglyceride lipase = molecular target: T1, Monoglyceride lipase (Homo sapiens, UniProt Q99685); test: Inhibition of human recombinant MAGL expressed in HEK293 cells using 2-AG as substrate; type: cell-based
# T1 sequence (Q99685 whole entry): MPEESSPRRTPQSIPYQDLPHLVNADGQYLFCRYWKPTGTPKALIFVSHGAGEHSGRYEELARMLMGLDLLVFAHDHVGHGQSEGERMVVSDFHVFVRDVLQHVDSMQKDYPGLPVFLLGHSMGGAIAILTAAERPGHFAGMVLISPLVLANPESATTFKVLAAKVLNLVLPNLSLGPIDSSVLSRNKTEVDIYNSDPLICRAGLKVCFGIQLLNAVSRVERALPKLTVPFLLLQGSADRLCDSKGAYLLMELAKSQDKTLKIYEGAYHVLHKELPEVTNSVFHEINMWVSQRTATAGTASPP
# Procedure, shortened: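 Lysates of HEK293 cells transiently overexpressing human recombinant MAGL, 2.5 ug protein per incubation. 2-AG substrate at 50 uM.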
# [1] = molecular target: T2, Fatty-acid amide hydrolase 1 (Homo sapiens, UniProt O00519); test: Inhibition of human recombinant FAAH expressed in COS7 cells using anandamide as substrate; type: cell-based, COS-7
# T2 sequence (O00519 whole entry): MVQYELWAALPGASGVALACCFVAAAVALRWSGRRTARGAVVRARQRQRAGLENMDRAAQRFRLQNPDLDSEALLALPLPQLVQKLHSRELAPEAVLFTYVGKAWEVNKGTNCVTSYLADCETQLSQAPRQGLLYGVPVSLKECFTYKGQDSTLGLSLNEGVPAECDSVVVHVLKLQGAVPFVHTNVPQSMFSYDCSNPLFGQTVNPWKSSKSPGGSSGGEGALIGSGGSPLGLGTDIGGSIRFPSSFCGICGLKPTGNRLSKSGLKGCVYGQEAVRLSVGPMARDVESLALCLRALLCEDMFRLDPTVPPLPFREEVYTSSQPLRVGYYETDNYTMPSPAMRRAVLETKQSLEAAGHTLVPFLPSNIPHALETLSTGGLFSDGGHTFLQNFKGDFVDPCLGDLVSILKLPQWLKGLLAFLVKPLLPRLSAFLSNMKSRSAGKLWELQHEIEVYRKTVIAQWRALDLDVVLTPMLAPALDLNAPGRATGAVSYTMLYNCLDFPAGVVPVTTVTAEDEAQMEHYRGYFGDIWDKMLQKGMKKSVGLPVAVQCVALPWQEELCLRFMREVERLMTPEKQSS
# Procedure, shortened: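 Membranes of COS-7 cells transiently overexpressing human recombinant FAAH, 1 ug protein per incubation. Anandamide substrate at 20 uM, including 10 nM 3H-anandamide tracer (specific activity 60 […]/mmol).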
# [2] = molecular target: T3, Fatty-acid amide hydrolase 1 (Homo sapiens) (UniProt O00519); test: Inhibition of human recombinant FAAH expressed in COS7 cells using anandamide as substrate assessed as remaining activity at 10 uM; type: cell-based; settings: COS-7
# T3 sequence (whole entry): T2 sequence (O00519 whole entry)
# Procedure, shortened: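 Membranes of COS-7 cells transiently overexpressing human FAAH, 1 ug protein per incubation, with 20 uM anandamide substrate including 10 nM 3H-anandamide tracer. Test compound at 10 uM. Remaining activity expressed as % of control, given as range, n = 2.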
# [3] = molecular target: T4, Monoglyceride lipase (Homo sapiens) (UniProt Q99685); test: Inhibition of human recombinant MAGL expressed in HEK293 cells using 2-AG as substrate assessed as remaining activity at 10 uM
# T4 sequence (whole entry): T1 sequence (Q99685 whole entry)
# Procedure, shortened: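 Lysates of HEK293 cells transiently overexpressing human MAGL, 2.5 ug protein per incubation, with 50 uM 2-AG substrate. Test compound at 10 uM. Remaining activity expressed as % of control, given as range, n = 2.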
# Homo sapiens = species: Homo sapiens; test: Selectivity ratio of IC50 for human recombinant FAAH to IC50 for human recombinant MAGL
Compound,IC50 (Monoglyceride lipase; read-out: IC50) [nM],IC50 ([1]; read-out: IC50) [nM],IC50 ([1]; read-out: pIC50 (converted)) [nM],Activity [2] [%],Activity [3] [%],IC50 (Monoglyceride lipase; read-out: pIC50 (converted)) [nM],Ratio IC50 (Homo sapiens)
O=C(N1CCN(Cc2cccc(Oc3ccccc3)c2)CC1)n1ccnc1,2840,15,15.5,,,,
O=C(N1CCN(C(c2ccc(F)cc2)c2ccc(F)cc2)CC1)n1cncn1,0.9,282,282,,,,
O=C(Oc1ccc([N+](=O)[O-])cc1)N1CCN(C(c2ccc(F)cc2)c2ccc(F)cc2)CC1,347,,,85,,,
O=C(N1CCN(C(c2ccccc2)c2ccccc2)CC1)n1cncn1,1.3,452,447,,,,
O=C(N1CCN(Cc2ccc(Oc3ccccc3)cc2)CC1)n1nnc2ccccc21,70,708,708,,,,
O=C(Nc1ccccc1)N1CCN(Cc2cccc(Oc3ccccc3)c2)CC1,,3020,3020,,98,,
O=C(OCC(Cl)(Cl)Cl)N1CCC(C(O)(c2ccc3c(c2)OCO3)c2ccc3c(c2)OCO3)CC1,,,,90,89,,
O=C(Oc1ccc([N+](=O)[O-])cc1)N1CCC(=C(c2ccc3c(c2)OCO3)c2ccc3c(c2)OCO3)CC1,,,,89,85,,
CCCCc1ccc(NC(=O)N2CCN(C(c3ccccc3)c3ccccc3)CC2)cc1,,,,84,92,,
COc1ccc(NC(=O)N2CCN(Cc3cccc(Oc4ccccc4)c3)CC2)cc1,,,,56,78,,
O=C(Nc1ccc([N+](=O)[O-])cc1)N1CCN(Cc2cccc(Oc3ccccc3)c2)CC1,,,,98,102,,
O=C(N1CCN(C(c2ccccc2)c2ccccc2)CC1)n1cnc(-c2ccccc2)c1,,,,62,93,,
O=C(Oc1ccc([N+](=O)[O-])cc1)N1CCN(Cc2ccc(Oc3ccccc3)cc2)CC1,1100,,,43,,,
O=C(Oc1ccc([N+](=O)[O-])cc1)N1CCC(C(c2ccc3c(c2)OCO3)c2ccc3c(c2)OCO3)CC1,42,,,88,,,
O=C(Nc1ccccc1)N1CCN(C(c2ccccc2)c2ccccc2)CC1,,,,88,62,,
O=C(N1CCC(C(O)(c2ccc3c(c2)OCO3)c2ccc3c(c2)OCO3)CC1)n1cncn1,,1620,1620,,,0.692,2320
O=C(N1CCN(C(c2ccccc2)c2ccccc2)CC1)n1ccnc1,,2300,2290,,51,,
O=C(N1CCN(c2ccccc2)CC1)n1cncn1,132,6,6.03,,,,

Compound,IC50 (Monoglyceride lipase; read-out: IC50) [nM],IC50 ([1]; read-out: IC50) [nM],IC50 ([1]; read-out: pIC50 (converted)) [nM],Activity [2] [%],Activity [3] [%],IC50 (Monoglyceride lipase; read-out: pIC50 (converted)) [nM],Ratio IC50 (Homo sapiens)
O=C(Nc1cccnc1)N1CCN(C(c2ccccc2)c2ccccc2)CC1,,,,87,101,,
O=C(N1CCN(Cc2cccc(Oc3ccccc3)c2)CC1)n1nnc2cccnc21,5.5,23,22.9,,,,4
O=C(N1CCC(C(c2ccc3c(c2)OCO3)c2ccc3c(c2)OCO3)CC1)n1cncn1,0.4,4800,4790,,,,> 13000
O=C(N1CCN(Cc2ccc(Oc3ccccc3)cc2)CC1)n1ccnc1,660,3.4,17.4,,,,
O=C(N1CCN(C(c2ccccc2)c2ccccc2)CC1)n1nnc2cccnc21,1.7,971,977,,,,
CCOC(=O)N1CCN(C(=O)n2cncn2)CC1,1660,141,141,,,,
O=C(N1CCN(c2ccccc2)CC1)n1nnc2cccnc21,275,11,11.2,,,,
O=C(Nc1ccc(C(F)(F)F)cc1)N1CCN(C(c2ccccc2)c2ccccc2)CC1,,,,86,96,,
O=C(Nc1ccc([N+](=O)[O-])cc1)N1CCN(C(c2ccccc2)c2ccccc2)CC1,,,,84,58,,
O=C(OC(C(F)(F)F)C(F)(F)F)N1CCN(Cc2cccc(Oc3ccccc3)c2)CC1,74,,,76,,,
O=C(N1CCN(Cc2cccc(Oc3ccccc3)c2)CC1)n1nnc2ccccc21,7.8,89,89.1,,,,10
O=C(N1CCN(Cc2cccc(Oc3ccccc3)c2)CC1)n1cncn1,0.6,2.7,2.69,,,,4.5
COc1ccc(NC(=O)N2CCN(C(c3ccccc3)c3ccccc3)CC2)cc1,,,,89,86,,
CCOC(=O)N1CCN(C(=O)n2nnc3cccnc32)CC1,1910,231,229,,,,
O=C(OCc1ccccc1)N1CCC(C(O)(c2ccc3c(c2)OCO3)c2ccc3c(c2)OCO3)CC1,,,,92,92,,
O=C(Nc1ccccn1)N1CCN(C(c2ccccc2)c2ccccc2)CC1,,,,87,94,,
O=C(Oc1ccc([N+](=O)[O-])cc1)N1CCN(C(c2ccccc2)c2ccccc2)CC1,257,,,86,,,
